Reference: ChEMBL document CHEMBL1641481, “Synthesis and biological evaluation of novel dihydro-aryl/alkylsulfanyl-cyclohexylmethyl-oxopyrimidines (S-DACOs) as high active anti-HIV agents” (Bioorg Med Chem Lett, 2011)

system: not listed separately; experiment: Selectivity index, ratio of CC50 for human […] cells to EC50 for HIV1 3B infected in human C8166 cells; type: toxicity, cell-based; conditions: read-out: Ratio CC50/IC50
In short: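 SI was calculated as CC50/EC50. CC50 came from the 72 h MTT assay on uninfected C8166 cells. EC50 came from the 3-day syncytium-count assay in C8166 cells infected with HIV-1 IIIB at MOI 0.02. Both values are means of three experiments.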

| SMILES | selectivity ratio |
| --- | --- |
| CC(C)c1c(CC2CCCCC2)nc(SCC(=O)c2ccccc2O)[nH]c1=O | 117000 |
| COc1ccc(C(=O)CSc2nc(CC3CCCCC3)c(C(C)C)c(=O)[nH]2)cc1 | 1.39e+06 |
| CC(C)c1c(CC2CCCCC2)nc(SCC(=O)c2ccccc2)[nH]c1=O | 3.62e+06 |
| CC(C)CSc1nc(CC2CCCCC2)c(C(C)C)c(=O)[nH]1 | 1710 |
| CC(C)c1c(CC2CCCCC2)nc(SCc2ccccc2)[nH]c1=O | 2.54e+06 |
| CCc1c(CC2CCCCC2)nc(SCC(=O)c2ccc(OC)cc2)[nH]c1=O | 516000 |
| CCc1c(CC2CCCCC2)nc(SCC(=O)c2ccccc2)[nH]c1=O | 6.32e+06 |
| CCc1c(CC2CCCCC2)nc(SCc2ccccc2)[nH]c1=O | 776 |
| CCc1c(CC2CCCCC2)nc(SCC(C)C)[nH]c1=O | 691 |
| COc1ccc(C(=O)CSc2nc(CC3CCCCC3)c(C)c(=O)[nH]2)cc1 | 396 |
| Cc1c(CC2CCCCC2)nc(SCC(=O)c2ccccc2)[nH]c1=O | 2150 |
| Cc1c(CC2CCCCC2)nc(SCc2ccccc2)[nH]c1=O | 48 |
| Cc1c(CC2CCCCC2)nc(SCC(C)C)[nH]c1=O | 34 |
| CCc1c(Cc2ccccc2)nc(SCC(=O)c2ccccc2)[nH]c1=O | > 6850 |
| CCc1c(Cc2ccccc2)nc(SCC(=O)c2ccc(OC)cc2)[nH]c1=O | > 10500 |
| CC(C)c1c(Cc2ccccc2)nc(SCC(=O)c2ccccc2)[nH]c1=O | > 37700 |
| COc1ccc(C(=O)CSc2nc(Cc3ccccc3)c(C(C)C)c(=O)[nH]2)cc1 | > 3390 |
| Cc1ccnc2c1NC(=O)c1cccnc1N2C1CC1 [NEVIRAPINE] | > 15200 |
| Cc1cn([C@H]2C[C@H](N=[N+]=[N-])[C@@H](CO)O2)c(=O)[nH]c1=O [ZIDOVUDINE] | 444000 |

system: Human immunodeficiency virus 1; experiment: Antiviral activity against HIV1 3B infected in human A17 cells assessed as protection against virus-induced cytopathogenicity after 3 days; type: functional, organism-based; conditions: Human immunodeficiency virus 1, 3B, A17, 72 h

| EC50 [µM] | SMILES |
| --- | --- |
| 0.046 | CC(C)c1c(CC2CCCCC2)nc(SCC(=O)c2ccccc2)[nH]c1=O |

system: Human immunodeficiency virus 1; experiment: Antiviral activity against HIV1 3B infected in human PBMC assessed as protection against virus-induced cytopathogenicity after 3 days; type: functional, organism-based; conditions: Human immunodeficiency virus 1, 3B, 72 h

| EC50 [µM] | SMILES |
| --- | --- |
| 0.031 | CC(C)c1c(CC2CCCCC2)nc(SCC(=O)c2ccccc2)[nH]c1=O |
